In ChEMBL document CHEMBL3822438, “Chlorin p6-Based Water-Soluble Amino Acid Derivatives as Potent Photosensitizers for Photodynamic Therapy” (J Med Chem, 2016):

Tests used:
[1] = Dark toxicity in mouse B16F10 cells assessed as cell viability after 48 hrs by cell counting kit-8 based spectrophotometric analysis; parameters: species or system B16-F10; conditions: for IC50 at 48 h: mouse, B16F10 cells
How it was run: (§1)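 CCK-8 dark toxicity. 5×10^3 cells seeded in 10% FBS medium (A375 in DMEM, B16-F10 in RPMI 1640). Exposed to graded compound concentrations for 48 h at 37 °C, kept in the dark. Fresh medium and CCK-8 added for 1.5 h, then absorbance read at 450 nm to give IC50. Ratio is dark IC50 over IC50 under light.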

[2] = Phototoxicity in mouse B16F10 cells assessed as cell viability after 24 hrs followed by irradiation with diode laser at 10 J/cm'2 measured after 24 hrs by cell counting kit-8 based spectrophotometric analysis; type: functional, B16-F10
How it was run: (§2)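 Phototoxicity by CCK-8. Cells loaded with a range of compound concentrations for 24 h at 37 °C, irradiated with a 678 nm diode laser at 10 J/cm², then incubated a further 24 h. Viability read as absorbance at 450 nm after 1.5 h with CCK-8.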

[3] = Ratio of IC50 for dark toxicity to IC50 for phototoxicity in mouse B16F10 cells by cell counting kit-8 based spectrophotometric analysis; parameters: species or system B16-F10; conditions: for selectivity ratio: B16F10 cells, read-out: Ratio IC50; how it was run: as §1
[4] = (§3) Dark toxicity in human A375 cells assessed as cell viability after 48 hrs by cell counting kit-8 based spectrophotometric analysis; parameters: species or system A-375; conditions: human, A375 cells; how it was run: as §1
A-375 [5] = assay: Phototoxicity in human A375 cells assessed as cell viability after 24 hrs followed by irradiation with diode laser at 10 J/cm'2 measured after 24 hrs by cell counting kit-8 based spectrophotometric analysis; type: functional; how it was run: as §2
[6] = Ratio of IC50 for dark toxicity to IC50 for phototoxicity in human A375 cells; type: cell-based, A-375; conditions: for selectivity ratio: A375 cells, read-out: Ratio IC50; how it was run: as §1
A-375 [7] = assay: as §3; conditions: a-375; how it was run: as §1
[8] = Dark toxicity in mouse B16F10 cells assessed as cell viability after 48 hrs by MTT assay; type: cell-based, B16-F10; conditions: b16-f10
How it was run: (§4)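 B16-F10 cells in RPMI 1640 with 10% FBS. Dark arm: compound for 48 h. Light arm: compound for 24 h, then 678 nm diode laser at 10 J/cm², then a further 24 h. Read-out by MTT for 4 h, formazan dissolved in DMSO, absorbance at 490 nm. Ratio is dark IC50 over light IC50.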

[9] = Phototoxicity in mouse B16F10 cells assessed as cell viability after 24 hrs followed by irradiation with diode laser at 10 J/cm'2 measured after 24 hrs by MTT assay; type: functional, cell-based, B16-F10; conditions: b16-f10; how it was run: as §4
[10] = Ratio of IC50 for dark toxicity to IC50 for phototoxicity in mouse B16F10 cells by MTT assay; type: cell-based, B16-F10; conditions: b16-f10; how it was run: as §4
B16-F10 = assay: Phototoxicity in mouse B16F10 cells assessed as reduction in cell surviving fraction by irradiation with diode laser at 10 J/cm'2 after 24 hrs by cell counting kit-8 based spectrophotometric analysis; type: functional
How it was run: (§5)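 Survival fraction after PDT. Cells held 24 h at 2 µM or 0.2 µM, irradiated at 678 nm with 10 J/cm², then cultured another 24 h. Viability measured by CCK-8 at 450 nm.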

A-375 [11] = assay: Phototoxicity in human A375 cells assessed as reduction in cell surviving fraction by irradiation with diode laser at 10 J/cm'2 after 24 hrs by cell counting kit-8 based spectrophotometric analysis; type: functional; how it was run: as §5
[12] = Dark toxicity in mouse B16F10 cells assessed as reduction in cell surviving fraction at 50 to 300 uM after 48 hrs by cell counting kit-8 based spectrophotometric analysis; conditions: b16-f10, 48 h
How it was run: (§6)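 Survival fraction measured in the dark by CCK-8 after 48 h exposure at 37 °C to 300 µM or 50 µM. Cells were in 10% FBS medium (A375 in DMEM, B16-F10 in RPMI 1640). Viability read as absorbance at 450 nm after 1.5 h with CCK-8.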

A-375 [13] = assay: Dark toxicity in human A375 cells assessed as reduction in cell surviving fraction at 50 to 300 uM after 48 hrs by cell counting kit-8 based spectrophotometric analysis; conditions: a-375, 48 h; how it was run: as §6
[14] = Mus musculus, B16-F10, light or radiation study, 24 h
[15] = Homo sapiens, A-375, light or radiation study, 24 h

| Compound | IC50 at 48 h [1] | IC50 [2, 14] | selectivity ratio [3] | IC50 at 48 h [4] | IC50 (A-375 [5]; [15]) | selectivity ratio [6] | IC50 ([1]; b16-f10) | IC50 ([2]; b16-f10) | Ratio IC50 ([3]; b16-f10) | IC50 (A-375 [7]) | IC50 (A-375 [5]; a-375) | Ratio IC50 ([6]; a-375) | IC50 [8] | IC50 [9] | Ratio IC50 [10] | Activity (B16-F10) | Activity (A-375 [11]) | Activity [12] | Activity (A-375 [13]) |
| --- | --- | --- | --- | --- | --- | --- | --- | --- | --- | --- | --- | --- | --- | --- | --- | --- | --- | --- | --- |
| CCC1=C(C)c2cc3[nH]c(cc4nc(c(C(=O)OC)c5[nH]c(cc1n2)c(C)c5C(=O)OC)C(CCC(=O)O)=C4C)[C@@]1(C)C3=CC=C(C(=O)OC)[C@H]1C(=O)OC | 15.3 µM | 0.92 µM | 16.7 | 22.8 µM | 1.47 µM | 15.5 | – | – | – | – | – | – | – | – | – | – | – | – | – |
| CCC1=C(C)c2cc3[nH]c(cc4nc(c(C(=O)OC)c5[nH]c(cc1n2)c(C)c5C(=O)OC)C(CCC(=O)N[C@@H](CCC(=O)O)C(=O)O)=C4C)[C@@]1(C)C3=CC=C(C(=O)OC)[C@H]1C(=O)OC | 224 µM | 4.06 µM | 55.3 | 286 µM | 7.1 µM | 40.3 | – | – | – | – | – | – | – | – | – | – | – | – | – |
| VERTEPORFIN | – | – | – | – | – | – | 24.9 µM | 1.2 µM | 20.77 | 36.3 µM | 2.06 µM | 17.64 | 25 µM | 1.07 µM | 23.39 | – | – | – | – |
| C=Cc1c(C)c2cc3nc(c(C(=O)OC)c4[nH]c(cc5nc(cc1[nH]2)C(C)=C5CC)c(C)c4C(=O)OC)[C@@H](CCC(=O)N[C@@H](CCC(=O)O)C(=O)O)[C@@H]3C | 284 µM | 1.22 µM | 233 | > 300 µM | 1.54 µM | > 195 | – | – | – | – | – | – | – | – | – | Dose-dependent effect | Dose-dependent effect | Non-toxic | Non-toxic |
